Data reported in publication PMC9810445 (Biomolecules & Therapeutics, 2022).

Target: T1, CYP6A8 (Drosophila melanogaster, UniProt Q27593)
T1 sequence (Q27593 1-506): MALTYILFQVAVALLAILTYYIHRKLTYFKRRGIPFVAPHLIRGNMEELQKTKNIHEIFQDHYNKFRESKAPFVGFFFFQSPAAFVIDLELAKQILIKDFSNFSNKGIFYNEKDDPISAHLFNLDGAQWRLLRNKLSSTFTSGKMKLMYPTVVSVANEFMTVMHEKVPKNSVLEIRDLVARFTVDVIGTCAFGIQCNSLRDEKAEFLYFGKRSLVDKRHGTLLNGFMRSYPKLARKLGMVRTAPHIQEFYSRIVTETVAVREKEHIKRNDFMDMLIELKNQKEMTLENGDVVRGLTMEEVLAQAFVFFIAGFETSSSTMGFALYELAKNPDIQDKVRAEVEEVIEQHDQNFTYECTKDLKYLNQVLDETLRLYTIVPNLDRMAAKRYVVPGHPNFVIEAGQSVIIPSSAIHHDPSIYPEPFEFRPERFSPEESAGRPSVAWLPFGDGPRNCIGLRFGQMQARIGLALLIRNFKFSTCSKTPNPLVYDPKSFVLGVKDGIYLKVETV
Experiment: UV-visible spectral binding titration
Outline: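 Recombinant C-terminally His6-tagged CYP6A8 was expressed in E. coli from pCW and purified by Ni2+-NTA chromatography. Enzyme was diluted to 1 µM in 100 mM potassium phosphate (pH 7.6) and split between sample and reference cuvettes. Fatty acid was added stepwise and 350–500 nm difference spectra were recorded. Kd was derived by plotting the peak-to-trough absorbance difference against ligand concentration.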

Row | Kd [µM] | Compound
1 | 28 ± 4 | CCCCCCCCCCCC(=O)O [lauric acid]
2 | 713 ± 46 | CCCCCCCC(=O)O [octanoic acid]
3 | 144 ± 20 | CCCCCCCCCC(=O)O [capric acid]
